Assay results as given in ChEMBL document CHEMBL3351655, “Scaffold decoration at positions 5 and 8 of 1,2,4-triazolo[1,5-c]pyrimidines to explore the antagonist profiling on adenosine receptors: a preliminary structure-activity relationship study” (J Med Chem, 2014).

Tests used:
Adenosine receptor A1 = biological target: T1, Adenosine receptor A1 (Homo sapiens, UniProt P30542); experiment: Displacement of [3H]CCPA from human adenosine A1 receptor expressed in CHO cells; format: cell-based
T1 sequence (P30542 whole entry): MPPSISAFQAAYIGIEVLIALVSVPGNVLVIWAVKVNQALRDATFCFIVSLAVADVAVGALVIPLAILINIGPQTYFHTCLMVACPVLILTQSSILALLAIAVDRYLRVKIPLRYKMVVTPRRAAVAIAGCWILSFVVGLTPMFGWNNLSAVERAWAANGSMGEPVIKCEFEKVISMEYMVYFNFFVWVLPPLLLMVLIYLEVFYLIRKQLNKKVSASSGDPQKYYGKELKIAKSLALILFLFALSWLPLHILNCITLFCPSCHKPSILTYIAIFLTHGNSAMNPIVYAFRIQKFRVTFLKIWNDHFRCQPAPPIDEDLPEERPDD
In short: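 Stably transfected CHO cells were homogenised and spun at 1000g to remove nuclei and fragments. Membranes were then pelleted at 100 000g, resuspended in binding buffer, frozen in liquid nitrogen and stored. Radioligand was [³H]CCPA, with nonspecific binding defined by 1 mM theophylline.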

CHO [1] = experiment: Selectivity ratio of Ki for human adenosine A2A receptor expressed in CHO cells to Ki for human adenosine A3 receptor expressed in CHO cells; format: cell-based
Adenosine receptor A2a = Adenosine receptor A2a (Homo sapiens, UniProt P29274); experiment: Displacement of [3H]NECA from human adenosine A2A receptor expressed in CHO cells; format: cell-based
Adenosine receptor A3 = biological target: T2, Adenosine receptor A3 (Homo sapiens, UniProt P0DMS8); experiment: Displacement of [3H]NECA from human adenosine A3 receptor expressed in CHO cells; format: cell-based
T2 sequence (P0DMS8 whole entry): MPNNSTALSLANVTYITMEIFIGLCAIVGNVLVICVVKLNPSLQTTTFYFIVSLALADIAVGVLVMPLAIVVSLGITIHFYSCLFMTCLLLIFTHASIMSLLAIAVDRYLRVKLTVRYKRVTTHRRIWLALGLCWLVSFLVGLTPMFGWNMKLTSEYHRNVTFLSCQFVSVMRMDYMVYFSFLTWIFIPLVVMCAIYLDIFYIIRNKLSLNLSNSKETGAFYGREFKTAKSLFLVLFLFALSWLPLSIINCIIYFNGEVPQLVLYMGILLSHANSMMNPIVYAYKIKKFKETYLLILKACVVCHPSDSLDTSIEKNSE
In short: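 Radioligand [³H]NECA was used on membranes from stably transfected CHO cells, prepared by a 1000g clearing spin then pelleting at 100 000g. Pellets were resuspended in binding buffer, frozen in liquid nitrogen and stored. Nonspecific binding was defined with 100 μM R-PIA.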

[2] = biological target: Adenosine receptors; A1 & A3 (Homo sapiens) (UniProt P30542+P0DMS8); experiment: Selectivity ratio of Ki for human adenosine A1 receptor expressed in CHO cells to Ki for human adenosine A3 receptor expressed in CHO cells; format: cell-based
CHO [3] = experiment: Selectivity ratio of Ki for human adenosine A1 receptor expressed in CHO cells to Ki for human adenosine A2A receptor expressed in CHO cells; format: cell-based
Adenosine receptor A2b = biological target: T3, Adenosine receptor A2b (Homo sapiens, UniProt P29275); experiment: Antagonist activity at human adenosine A2B receptor expressed in CHO cells assessed as inhibition of NECA-stimulated adenylyl cyclase activity; format: functional, cell-based
T3 sequence (P29275 whole entry): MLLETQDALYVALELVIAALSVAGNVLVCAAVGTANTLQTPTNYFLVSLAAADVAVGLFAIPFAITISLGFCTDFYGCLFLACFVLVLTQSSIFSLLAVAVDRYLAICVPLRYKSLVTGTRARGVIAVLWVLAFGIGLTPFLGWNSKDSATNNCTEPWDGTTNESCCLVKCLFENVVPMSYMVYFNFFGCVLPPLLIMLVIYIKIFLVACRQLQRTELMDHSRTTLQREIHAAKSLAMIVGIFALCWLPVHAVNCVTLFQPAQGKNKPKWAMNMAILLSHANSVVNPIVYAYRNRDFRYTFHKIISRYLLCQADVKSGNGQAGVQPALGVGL
In short: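 Membranes from stably transfected CHO cells, made with a single high-speed centrifugation of the homogenate. Incubated 20 min with about 150 000 cpm [α-³²P]ATP, in a mixture without EGTA and NaCl. IC50 for concentration-dependent inhibition of NECA-stimulated adenylyl cyclase was fitted with the Hill equation and converted to Ki by Cheng–Prusoff.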

Adenosine receptor A2a, sequence (P29274 whole entry): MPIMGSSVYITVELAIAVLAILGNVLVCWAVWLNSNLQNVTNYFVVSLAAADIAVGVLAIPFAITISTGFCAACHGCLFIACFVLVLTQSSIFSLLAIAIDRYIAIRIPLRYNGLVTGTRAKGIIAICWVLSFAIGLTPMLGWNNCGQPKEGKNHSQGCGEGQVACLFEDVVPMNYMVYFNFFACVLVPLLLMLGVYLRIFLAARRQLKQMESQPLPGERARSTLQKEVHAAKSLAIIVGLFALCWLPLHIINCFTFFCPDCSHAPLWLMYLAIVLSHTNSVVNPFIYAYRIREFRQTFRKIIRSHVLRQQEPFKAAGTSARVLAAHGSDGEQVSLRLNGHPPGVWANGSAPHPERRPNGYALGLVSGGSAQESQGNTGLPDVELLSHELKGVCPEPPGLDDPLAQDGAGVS

Structure (SMILES) | Ki (Adenosine receptor A1) | Ki (Adenosine receptor A2a) | Ki (Adenosine receptor A3) | Ratio Ki [2] | Ki (Adenosine receptor A2b) | Ratio Ki (CHO [1]) | Ratio Ki (CHO [3])
CNC(=O)c1cnc(NC(=O)NC2CCCCC2)n2nc(-c3ccco3)nc12 | 8990 nM | 1520 nM | 18700 nM | 0.48 | > 30000 nM | 0.08 | 5.91
CCOC(=O)c1cnc(NCc2ccc(-c3ccccc3)cc2)n2nc(-c3ccco3)nc12 | 890 nM | 187 nM | 875 nM | 1.02 | > 30000 nM | 0.21 | 4.76
CCOC(=O)c1cnc(NC(=O)Nc2ccccc2)n2nc(-c3ccco3)nc12 | 322 nM | 4.82 nM | 357 nM | 0.9 | 1900 nM | 0.01 | 66.8
CNC(=O)c1cnc(NC(=O)Nc2ccccc2)n2nc(-c3ccco3)nc12 | 126 nM | 5.76 nM | 730 nM | 0.17 | 1180 nM | 0.01 | 21.9
COc1ccc(CCCn2ncc3c2nc(N)n2nc(-c4ccco4)nc32)cc1 | 1110 nM | – | > 10000 nM | – | > 10000 nM | – | –
O=C(Nc1ccccc1)Nc1ncc(C(=O)NCCc2ccccc2)c2nc(-c3ccco3)nn12 | 365 nM | 51.4 nM | 1350 nM | 0.27 | > 30000 nM | 0.04 | 7.1
CNC(=O)c1cnc(NC(=O)Cc2ccccc2)n2nc(-c3ccco3)nc12 | 296 nM | 12.4 nM | 1190 nM | 0.25 | 4840 nM | 0.01 | 23.9
CCOC(=O)c1cnc(NCc2ccc(F)cc2)n2nc(-c3ccco3)nc12 | 932 nM | 39.3 nM | 46.3 nM | 20.1 | 1970 nM | 0.85 | 23.7

The next lines start with results.

Ki (Adenosine receptor A1) | Ki (Adenosine receptor A2a) | Ki (Adenosine receptor A3) | Ratio Ki [2] | Ki (Adenosine receptor A2b) | Structure (SMILES) | Ratio Ki (CHO [1]) | Ratio Ki (CHO [3])
1780 nM | 33800 nM | 16400 nM | 0.11 | > 10000 nM | CCCCC(CC)CNc1ncc(C(=O)O)c2nc(-c3ccco3)nn12 (stereo not drawn) | 2.06 | 0.05
13400 nM | 6480 nM | 275 nM | 48.7 | > 10000 nM | CCOC(=O)c1cnc(N(C)C)n2nc(-c3ccco3)nc12 | 23.6 | 2.07
1110 nM | 596 nM | 165 nM | 6.73 | > 10000 nM | O=C(O)c1cnc(NC2CC2)n2nc(-c3ccco3)nc12 | 3.61 | 1.86
135 nM | 15 nM | 609 nM | 0.22 | 2030 nM | CNC(=O)c1cnc(N)n2nc(-c3ccco3)nc12 | 0.02 | 9
11900 nM | 3680 nM | 480 nM | 24.8 | > 10000 nM | CCNc1ncc(C(=O)O)c2nc(-c3ccco3)nn12 | 7.67 | 3.23
978 nM | 104 nM | 4.14 nM | 236 | 2450 nM | CCOC(=O)c1cnc(NC)n2nc(-c3ccco3)nc12 | 25.1 | 9.4
162 nM | 50.3 nM | 3.3 nM | 49.1 | 3060 nM | CCNc1ncc(C(=O)OCC)c2nc(-c3ccco3)nn12 | 15.2 | 3.22
45.6 nM | 44.4 nM | 24.4 nM | 1.87 | 7150 nM | CCOC(=O)c1cnc(NCC(C)C)n2nc(-c3ccco3)nc12 | 1.82 | 1.03
